E-sel inducer: E-selectin induction on HUVECs. 260,000 tested, 0.37% active. HUVEC E-selectin immunofluorescence imaging; normalized: neutral wells 0, TNF-alpha wells 100. activation, % at 7.58 µM;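 active = mean E-selectin-positive cell signal at least 10% of the positive control, reached in at least 60% of replicates, without over 20% cell loss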
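Read-out basis: % PE-positive cells; Test system: HUVEC primary endothelial cells; Technique: immunofluorescence imaging; Dosing: single-point compound dose.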
S100A4 MyoIIA: blocks human S100A4 binding to myosin IIA peptide; 360,000 tested, 0.14% active; inhibition, % at 10.7 µM; S100A4/TAMRA-MyoIIA peptide fluorescence polarization; AID 652163;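 active = mean inhibition of at least 70% across replicates, with every replicate also reaching that level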
Target sequence (P26447 whole entry, looked up): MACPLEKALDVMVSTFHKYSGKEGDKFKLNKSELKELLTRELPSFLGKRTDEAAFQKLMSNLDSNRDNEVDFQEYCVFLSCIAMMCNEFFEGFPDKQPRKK
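Test system: S100A4 monomer protein. Medium: HEPES buffer with Ca2+, pH 7.2. Reagent: fluorescent myosin IIA peptide, 5 nM. Compound dosing: single-point compound testing. Timing: 5 min between mix addition and reading. Benchmarks: DMSO neutral and TFP positive wells.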
FGF22 binding: shifts melting point of recombinant human FGF22; activity (Tm shift, normalised), % at 9.99 µM; recombinant FGF22 thermal shift, SYPRO orange fluorescence; percent of sucrose octasulfate shift, DMSO zero; 340,000 tested, 1.5% active; AID 651658;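 active = mean Tm shift, scaled 0 neutral to 100 positive control, at about 1.3% or above, every replicate too, limit read from the data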
miR-122 sensor: inhibitors of miR-122 in Huh7 cells; Huh7 miR-122 Renilla luciferase sensor, 48 h; neutral wells = 0, positive control = 100; activation (reporter increase), % at 12.5 µM; 340,000 tested, 0.3% active; AID 602342;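 active = mean replicate activation score at least 90 and every replicate individually at or above 90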;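 note: higher luciferase means less miR-122 activity so hits act as miR-122 inhibitors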
SIRT5 block: blocks human SIRT5 desuccinylation of peptide; 330,000 tested, 1.1% active; Purified SirT5, succinyl-peptide AMC, trypsin-coupled fluorescence; Q9NXA8; inhibition, % at 15 µM; in the data active = inhibition above about 15%
Target sequence (Q9NXA8 whole entry, looked up): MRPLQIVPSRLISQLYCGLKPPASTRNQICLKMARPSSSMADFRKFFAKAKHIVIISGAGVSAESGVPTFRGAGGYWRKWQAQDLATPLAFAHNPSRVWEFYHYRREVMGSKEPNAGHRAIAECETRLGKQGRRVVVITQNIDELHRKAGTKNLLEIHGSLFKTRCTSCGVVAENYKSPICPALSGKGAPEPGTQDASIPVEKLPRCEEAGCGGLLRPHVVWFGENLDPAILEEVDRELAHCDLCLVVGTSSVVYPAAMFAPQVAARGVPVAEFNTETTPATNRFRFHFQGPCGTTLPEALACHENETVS
Starred values were filed as active, the others as inactive; nt = not tested or not shown; [ ] = another dose, or the depositor's remark. A selection: hits, their analogues and other compounds. The true share with any hit is near 2.5%.

SMILES	E-sel inducer	S100A4 MyoIIA	FGF22 binding	miR-122 sensor	SIRT5 block
COc1cccc(NC(=O)N(C)C[C@@H]2Oc3cc(/C=C/c4ccccc4)ccc3S(=O)(=O)N([C@@H](C)CO)C[C@H]2C)c1	0	8	0	nt	102*
NS(=O)(=O)c1ccc(NCc2cnc3ccccc3c2)cc1	-2	-4	0	-6	-3
Cc1noc(C)c1NC(=O)N(C)C[C@@H]1OCCCC[C@H](C)Oc2ccc(NS(C)(=O)=O)cc2C(=O)N([C@@H](C)CO)C[C@H]1C	0	nt	0	4[16.7 µM]	nt
CCN(CC)S(=O)(=O)c1ccc(NS(=O)(=O)c2ccc(C)c(C)c2)cc1	0	nt	nt	183*	nt
COc1cccc(C(=O)OCCCN(C)C)c1	nt	-6	0	nt	15*
O=C(N/N=C/C=C/c1ccccc1)c1cccc(Br)c1	nt	1	1.4*	-14	-3
CCOCCCNCc1cn(-c2ccc(F)cc2F)nc1-c1ccccc1C	0	-10	43*	nt	1
COC[C@@]12C[C@H]3C(=O)N(Cc4ccccc4)C(=O)[C@H]3[C@@H](CO1)/C2=C\c1ccccc1	nt	-3	0	nt	-2
COc1ccc(CN(C)C[C@H]2Oc3ccc(NS(=O)(=O)c4ccc(Cl)cc4)cc3CC(=O)N([C@H](C)CO)C[C@H]2C)cc1	0	15	0	-1[16.7 µM]	7
C[C@@H]1CCCCO[C@H](CN(C)S(=O)(=O)c2ccccc2)[C@H](C)CN([C@@H](C)CO)C(=O)c2cc(NS(=O)(=O)c3ccc(F)cc3)ccc2O1	0	2	0	-3[16.7 µM]	8
Cc1cnc(C(=O)Nc2ccc(C)c(S(=O)(=O)N3CCCCC3)c2)cn1	-2	-4	0	nt	-4
Cc1cccc(OC(C)C(=O)OCC(=O)N2CCN(c3ccccc3)CC2)c1 (centres undefined)	1	-1	44*	nt	nt
COc1cccc(S(=O)(=O)N(C)C[C@H]2Oc3cc(C4=CCCC4)ccc3S(=O)(=O)N([C@H](C)CO)C[C@H]2C)c1	3	-4	0	10[16.7 µM]	21*
Cc1ccc2[nH]c(C(=O)N3CCN(C=O)CC3)cc2c1	nt	2	0	1	16*
CCCC/C(O)=C1\C(=O)CC(C)(C)CC1=Nc1ccc(N)cc1	nt	-1	43*	nt	0
COc1ccc(N2C(=O)c3ccccc3C(C)(C)C2=O)cc1	45*	-4	0	-3	-3
C/C=C/c1ccc([C@@H]2[C@@H](CO)N(CCC(F)(F)F)C23CN(C(C)=O)C3)cc1	0	-16	0	nt	nt
COc1cccc(-c2cnc3c(c2)C(=O)N([C@@H](C)CO)C[C@@H](C)[C@H](CN(C)C(=O)Nc2ccccc2F)O3)c1	0	-46	0	nt	-5
CC(=O)Nc1ccc(S(=O)(=O)NNc2cccc(C)c2)cc1	57*	-1	0	3	-1
CN(C)Cc1cn(CC[C@@H]2CC[C@H](NC(=O)Cc3cccnc3)[C@H](CO)O2)nn1	0	-2	0	nt	-3
CCS(=O)(=O)N1CC2(CN(C(=O)CN3CCOCC3)[C@@H](CO)c3c2c2ccc(OC)cc2n3C)C1	0	3	0	nt	-3
CSc1nnc2c(n1)OC(c1ccccn1)N(C(C)=O)c1ccccc1-2 (centres undefined)	nt	-96	43*	0	2
Cc1cccc(C)c1-n1nnnc1-c1nc2ccccc2[nH]c1=O	49*	0	0	nt	2
CCCC#Cc1ccc([C@@H]2[C@H]3CN(C(=O)Cc4cccnc4)CC(=O)N3[C@H]2CO)cc1	0	7	nt	nt	-6
O=C(/C=C\Nc1ccc2c(c1)OCO2)c1ccc(Cl)s1	7	-1	43*	-2	-4
COc1cc(/C=N/N2CCOCC2)ccc1OC(=O)c1ccco1	-1	0	43*	-2	-3
Cc1ccc(S(=O)(=O)N(C)C[C@H]2Oc3cc(C#Cc4ccncc4)ccc3S(=O)(=O)N([C@@H](C)CO)C[C@H]2C)cc1	nt	-28	0	-13[16.7 µM]	18*
CC1=NCCN1S(=O)(=O)c1c(C(C)C)cc(C(C)C)cc1C(C)C	3	6	0	71	27*
O=C1CCC(=O)N1N1C(=O)C2C3c4ccccc4C(c4ccccc43)C2C1=O (centres undefined)	nt	1	43*	-2	-2
O=C(C[C@@H]1CC[C@@H]2[C@H](COC[C@H](O)CN2C(=O)c2cccnc2)O1)NCc1ccccc1	0	-19	0	-6[16.7 µM]	-3

High-throughput results as filed in PubChem.
